SMILES strings stand for the structures.

Broadly, the IC50 is the concentration that gives 50% inhibition.

The subject of one experiment is MDA-MB-231. Description: Anticancer activity against human MDA-MB-231 cells assessed as cell growth inhibition measured after 48 hrs by MTT assay. Conditions: MDA-MB-231, 48 h. It is filed as functional, cell-based. The essentials: (§1)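 MTT test on ATCC lines grown in RPMI with 10% FBS and antibiotic/antimycotic at 37 °C in 5% CO₂. Cells were seeded at 4 x 10^3/well and treated for 48 h at 2.5, 5, 10 and 20 µM, from DMSO stocks diluted in medium. MTT (10 mg/mL stock) was then added for 3 h and absorbance read at 540 nm. IC50 derived; three independent experiments.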

The subject of another experiment is HepG2. Description: Anticancer activity against human HepG2 cells assessed as cell growth inhibition measured after 48 hrs by MTT assay. The class given is functional, cell-based. Particulars: HepG2, 48 h. The essentials: as §1
Another experiment concerns HEK293. Description: Cytotoxicity against human HEK293 cells assessed as cell growth inhibition measured after 48 hrs by MTT assay. Conditions: HEK293, 48 h. The class given is cell-based. The essentials:
as §1
(Formazan colour is commonly taken as a measure of viable cells.)

The test system of the next experiment is B16-F10. Description: Anticancer activity against mouse B16-F10 cells assessed as cell growth inhibition measured after 48 hrs by MTT assay. The class given is functional, cell-based. Particulars: B16-F10, 48 h. The method in brief:
as §1

A further experiment deals with MCF7. Description: Anticancer activity against human MCF-7 cells assessed as cell growth inhibition measured after 48 hrs by MTT assay. The class given is functional, cell-based. Particulars: MCF7, 48 h. The essentials: as §1

With `COc1cccc2c1C(=O)c1c(O)c3c(c(O)c1C2=O)C[C@@](O)(C(=O)CO)C[C@@H]3O[C@H]1C[C@H](N)[C@H](O)[C@H](C)O1` [DOXORUBICIN], the IC50 in the experiment on MDA-MB-231 turned out to be 2.56 µM; with HepG2, 2.35 µM; with HEK293 it was 1.65 µM; with B16-F10 it was 3.28 µM.
For `CCOC(=O)c1c(-c2cc(O)c3c(c2)C(=O)c2cccc(O)c2C3=O)nn(-c2ccc(C#N)cc2)c1C(=O)OCC`, the IC50 in the experiment on MDA-MB-231 is 1.15 µM; in the experiment with HepG2 it was 1.34 µM; in the experiment with MCF7, 4.62 µM; in the experiment with HEK293, 1.97 µM; in the experiment on B16-F10 it was 3.46 µM.
Regarding `CCOC(=O)c1c(-c2cc(O)c3c(c2)C(=O)c2cccc(O)c2C3=O)nn(-c2ccc(C(C)C)cc2)c1C(=O)OCC`, the IC50 came to 4.46 µM in the experiment with MDA-MB-231; 3.35 µM in the experiment with HepG2; 0.87 µM in the experiment with MCF7; 9.32 µM with HEK293; 1.15 µM in the experiment on B16-F10.
Take `CCOC(=O)c1c(-c2cc(O)c3c(c2)C(=O)c2cccc(O)c2C3=O)nn(-c2ccc(OC)cc2)c1C(=O)OCC`: the IC50 was 4.7 µM in the experiment with MDA-MB-231; 5.68 µM in the experiment with HepG2; 3.86 µM in the experiment on MCF7; 10.1 µM in the experiment with HEK293; 2.15 µM in the experiment with B16-F10.
For the compound `CCOC(=O)c1c(-c2cc(O)c3c(c2)C(=O)c2cccc(O)c2C3=O)nn(-c2ccc(OC(F)(F)F)cc2)c1C(=O)OCC`, the concentration for half-maximal inhibition (IC50) with MDA-MB-231 amounted to 3.96 µM; with HepG2, 6.23 µM; in the experiment on MCF7 it was 3.58 µM; in the experiment with HEK293 it was 9.76 µM; in the experiment on B16-F10, 3.35 µM.
Consider `COC(=O)c1c(-c2cc(O)c3c(c2)C(=O)c2cccc(O)c2C3=O)nn(-c2ccc(OC(F)(F)F)cc2)c1C(=O)OC`, for which the IC50 in the experiment on MDA-MB-231 is 3.68 µM; with HepG2, 2.29 µM; in the experiment on MCF7, 1.16 µM; with HEK293, 6.84 µM; in the experiment with B16-F10 it was 6.09 µM.
With `CCOC(=O)c1c(-c2cc(O)c3c(c2)C(=O)c2cccc(O)c2C3=O)nn(-c2cccc(C)c2)c1C(=O)OCC`, the IC50 came to 0.99 µM in the experiment on MDA-MB-231; 1.15 µM in the experiment on HepG2; 6.35 µM with MCF7; 1.12 µM in the experiment with HEK293; 3.46 µM in the experiment with B16-F10.
On to `CCOC(=O)c1c(-c2cc(O)c3c(c2)C(=O)c2cccc(O)c2C3=O)nn(-c2ccccc2C)c1C(=O)OCC`, for which the IC50 is 7.56 µM in the experiment with MDA-MB-231; 1.35 µM in the experiment on HepG2; 1.13 µM in the experiment on MCF7; 2.47 µM in the experiment with HEK293; 1.57 µM in the experiment on B16-F10.
For `O=Cc1cc(O)c2c(c1)C(=O)c1cccc(O)c1C2=O` the same measures were 4.99 µM, 3.15 µM, 2.68 µM, 4.49 µM and 2.9 µM.
Turning to `COC(=O)c1c(-c2cc(O)c3c(c2)C(=O)c2cccc(O)c2C3=O)nn(-c2ccccc2)c1C(=O)OC`, the IC50 in the experiment on MDA-MB-231 came out at 6.78 µM; in the experiment on HepG2 it was 3.41 µM; with MCF7, 9.96 µM; with HEK293 it was 8.86 µM; in the experiment with B16-F10, 5.61 µM.
Consider `CCOC(=O)c1c(-c2cc(O)c3c(c2)C(=O)c2cccc(O)c2C3=O)nn(-c2ccc(Cl)cc2)c1C(=O)OCC`, for which the IC50 in the experiment with MDA-MB-231 came out at 6.2 µM; in the experiment with HepG2, 2.16 µM; in the experiment on MCF7, 3.96 µM; with HEK293 it was 1.09 µM; in the experiment on B16-F10, 3.9 µM.
Take `CCOC(=O)c1c(-c2cc(O)c3c(c2)C(=O)c2cccc(O)c2C3=O)nn(-c2cccc(F)c2)c1C(=O)OCC`: the IC50 in the experiment on MDA-MB-231 turned out to be 1.85 µM; with HepG2, 2.6 µM; in the experiment on MCF7 it was 7.26 µM; with HEK293, 1.93 µM; in the experiment on B16-F10, 5.4 µM.
On to `CCOC(=O)c1c(-c2cc(O)c3c(c2)C(=O)c2cccc(O)c2C3=O)nn(-c2ccc(Br)cc2)c1C(=O)OCC`, for which the IC50 in the experiment with MDA-MB-231 amounted to 2.16 µM; in the experiment with HepG2 it was 1.26 µM; with MCF7, 8.98 µM; with HEK293 it was 9.07 µM; with B16-F10 it was 8.15 µM.

Source of the values: ChEMBL document CHEMBL4732018, “Design, synthesis, and biological evaluation of pyrazole-linked aloe emodin derivatives as potential anticancer agents” (RSC Med Chem, 2021).
